Holding throughout (type): functional, cell-based
Assay [1] relates to HeLa. Description: Antiproliferative activity against human HeLa cells after 3 days by MTT assay. The settings on record: 72 h. The gist of the method: (§1)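 Stock cells grown to confluence in DMEM with 10% inactivated FBS, penicillin, streptomycin and amphotericin B at 37 °C, 5% CO₂, then detached with trypsin-EDTA-glucose. About 10,000 cells per well were seeded; after 24 h, drug was added at five dose levels for 72 h. MTT was added for 3 h, formazan dissolved in propanol and read at 540 nm. IC50 was taken from dose-response curves, triplicate, mean ± SEM.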
Background: Formazan colour is commonly taken as a measure of viable cells.

Assay [2] relates to A549. Description: Antiproliferative activity against human A549 cells after 3 days by MTT assay. As to conditions: A549, 72 h. The essentials: as §1
For assay [3], the system named is MCF7. Description: Antiproliferative activity against human MCF7 cells after 3 days by MTT assay. The settings on record: MCF7, 72 h. The essentials:
as §1

A word on the IC50: it is the midpoint of a concentration-inhibition curve. The low end stands for inhibition by little substance, the high end for a need for much substance.

For the compound `O=C(Cn1c2ccccc2c(=O)c2ccccc21)Nc1ccc(F)cc1`, the IC50 in assay [1] came out at 26.6 µM; in assay [2], 24.5 µM; in assay [3] it was 27.5 µM.
Consider `O=C(Cn1c2ccccc2c(=O)c2ccccc21)Nc1ccc(Br)cc1`, for which the IC50 in assay [1] was determined as 32.2 µM; in assay [2] it was 35.1 µM; in assay [3] it was 33 µM.
For `O=C(Cn1c2ccccc2c(=O)c2ccccc21)Nc1cccc(Cl)c1` the same measures were 29.1 µM, 33.3 µM and 30.1 µM.
For `O=C(Cn1c2ccccc2c(=O)c2ccccc21)Nc1ccccc1[N+](=O)[O-]` the same measures were 13.2 µM, 11.8 µM and 12.6 µM.
Turning to `O=C(Cn1c2ccccc2c(=O)c2ccccc21)Nc1ccc(C(=O)O)cc1`, the IC50 in assay [1] turned out to be 10.7 µM; in assay [2], 8.8 µM; in assay [3], 7.12 µM.
Consider `Cc1ccc(NC(=O)Cn2c3ccccc3c(=O)c3ccccc32)cc1`, for which the IC50 in assay [1] turned out to be 21.9 µM; in assay [2], 20.2 µM; in assay [3] it was 20.1 µM.
For `O=C(Cn1c2ccccc2c(=O)c2ccccc21)Nc1ccc([N+](=O)[O-])cc1` the same measures were 17.2 µM, 19.7 µM and 14 µM.
On to `O=C(Cn1c2ccccc2c(=O)c2ccccc21)Nc1ccccc1`, for which the results for the IC50 in assay [1], in assay [2] and in assay [3] were 43.8 µM, 41.4 µM and 39.7 µM, respectively.
Regarding `O=C(Cn1c2ccccc2c(=O)c2ccccc21)Nc1ccc(O)cc1`, the IC50 in assay [1] turned out to be 22 µM; in assay [2], 17.4 µM; in assay [3] it was 15.6 µM.
For `O=C(Cn1c2ccccc2c(=O)c2ccccc21)Nc1ccc(Cl)cc1`, the IC50 in assay [1] was determined as 32.3 µM; in assay [2], 34.9 µM; in assay [3] it was 31.2 µM.
Regarding `COc1ccc(NC(=O)Cn2c3ccccc3c(=O)c3ccccc32)cc1`, the IC50 in assay [1] was 19.6 µM; in assay [2], 16.7 µM; in assay [3], 15 µM.
For `O=C(Cn1c2ccccc2c(=O)c2ccccc21)Nc1cccc(C(F)(F)F)c1` the same measures were 34.9 µM, 38.2 µM and 35.1 µM.
`O=C(Cn1c2ccccc2c(=O)c2ccccc21)Nc1ccccc1C(=O)O`: the 50% inhibitory concentration (IC50) in assay [1] was 8.8 µM; in assay [2], 7.39 µM; in assay [3], 6.07 µM.
For `O=C(Cn1c2ccccc2c(=O)c2ccccc21)Nc1ccccc1F`, the IC50 in assay [1] turned out to be 25.4 µM; in assay [2], 23.3 µM; in assay [3], 29.2 µM.
As for `O=C(Cn1c2ccccc2c(=O)c2ccccc21)Nc1ccc(C(F)(F)F)cc1`, the IC50 in assay [1] is 23.2 µM; in assay [2], 20.5 µM; in assay [3] it was 26.4 µM.

Values taken from ChEMBL document CHEMBL3259535, “Synthesis, cytotoxic study and docking based multidrug resistance modulator potential analysis of 2-(9-oxoacridin-10(9H)-yl)-N-phenyl acetamides” (Eur J Med Chem, 2014).
